Source: ChEMBL document CHEMBL2385072, “Development of oleanane-type triterpenes as a new class of HCV entry inhibitors” (J Med Chem, 2013)
Active and inactive are the calls of the source. The calls are words filed in the database; no cut-off is given here.

What was measured:
[1] = Hemolytic activity against rabbit RBC after 60 mins by spectrophotometry; type: ADME, cell-based, Oryctolagus cuniculus, Erythrocyte
Method in brief: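 2% rabbit erythrocytes in 130 mM NaCl, 20 mM Tris-HCl pH 7.4 incubated with serially diluted compounds for 60 min at 37 °C. Hemolysis read as absorbance at 540 nm.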

[2] = system: Hepatitis C virus; experiment: Antiviral activity against pseudo HCV infected in human 293T cells assessed as inhibition of HCV pseudo particles entry at 10 uM after 72 hrs by luciferase reporter gene assay; type: functional, Hepacivirus hominis; settings: HEK-293T
[3] = system: Hepatitis C virus; experiment: Antiviral activity against pseudo HCV infected in human 293T cells assessed as inhibition of HCV pseudo particles entry after 72 hrs by luciferase reporter gene assay; type: functional, organism-based, Hepacivirus hominis
Method in brief: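 HCVpp (HCV E1/E2 on Env/Vpr-deficient HIV luciferase vector, made in 293T by cotransfection, harvested 72 h) added to 5×10^3 Huh-7 cells/well with compound at final 1 or 5 μM in 1% DMSO; 72 h, 37 °C; luciferase read. Inhibition = 100 − % of DMSO control after uninfected-well background subtraction; VSVpp run in parallel; duplicate, ≥3 experiments.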

[4] = system: HepG2; experiment: Cytotoxicity against human HepG2 cells at 50 uM after 48 hrs by Alamar Blue assay; type: cell-based; settings: hepg2, 48 h
Method in brief: (§1)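 alamarBlue viability assay in HepG2, HeLa and 293T cells, compound up to 50 μM.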

[5] = system: HEK-293T; experiment: Cytotoxicity against human 293T cells at 50 uM after 48 hrs by Alamar Blue assay; type: cell-based; method in brief: as §1
[6] = target: T1, CD81 antigen (Homo sapiens, UniProt P60033); experiment: Binding affinity to CD81 (unknown origin)
T1 sequence (P60033 whole entry): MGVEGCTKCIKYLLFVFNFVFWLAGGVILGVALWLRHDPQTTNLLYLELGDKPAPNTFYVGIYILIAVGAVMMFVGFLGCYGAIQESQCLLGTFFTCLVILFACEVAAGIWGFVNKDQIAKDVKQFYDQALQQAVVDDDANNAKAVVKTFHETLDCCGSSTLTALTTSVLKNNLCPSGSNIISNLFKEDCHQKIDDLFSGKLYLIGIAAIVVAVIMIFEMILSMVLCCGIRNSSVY
Method in brief: (§2)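 BIAcore: E2 immobilized on a streptavidin sensor via SA–biotin and exposed to CD81 at 40.9–654.5 nM to fit K_D. CD81 was also tested together with compound.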

[7] = system: HeLa; experiment: Cytotoxicity against human HeLa cells at 50 uM after 48 hrs by Alamar Blue assay; type: cell-based; method in brief: as §1
[8] = system: Hepatitis C virus; experiment: Antiviral activity against pseudo HCV infected in human 293T cells assessed as inhibition of HCV pseudo particles entry at 5 uM after 72 hrs by luciferase reporter gene assay; type: functional, Hepacivirus hominis; settings: HEK-293T
[9] = system: Hepatitis C virus; experiment: Ratio of echinocystic acid IC50 to compound IC50 for pseudo HCV infected in human 293T cells assessed as inhibition of HCV pseudo particles entry after 72 hrs by luciferase reporter gene assay; type: functional, Hepacivirus hominis
Method in brief: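 HCVpp luciferase entry assay in Huh-7 cells, 72 h at 37 °C. Six-point curves at tenfold steps, 1 nM–100 μM or 0.5 nM–50 μM. Each concentration in triplicate, mean and SD.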

[10] = system: Vesicular stomatitis virus; experiment: Antiviral activity against pseudo VSV infected in human 293T cells assessed as inhibition of vesicular stromatis G protein pseudo particles entry at 1 uM after 72 hrs by luciferase reporter gene assay; type: functional; settings: HEK-293T
[11] = system: Hepatitis C virus; experiment: Antiviral activity against pseudo HCV infected in human 293T cells assessed as inhibition of HCV pseudo particles entry at 1 uM after 72 hrs by luciferase reporter gene assay; type: functional, Hepacivirus hominis; settings: HEK-293T
[12] = system: Vesicular stomatitis virus; experiment: Antiviral activity against pseudo VSV infected in human 293T cells assessed as inhibition of vesicular stromatis G protein pseudo particles entry at 5 uM after 72 hrs by luciferase reporter gene assay; type: functional; settings: HEK-293T
[13] = Inhibition of HCV envelope protein E2 protein interaction with CD81 receptor (unknown origin) by BIAcore assay; set-up: species or system Hepacivirus hominis; method in brief: as §2
[14] = system: Hepatitis C virus; experiment: Antiviral activity against pseudo HCV infected in human Huh7 cells at 10 uM after 72 hrs; type: functional, organism-based; settings: Hepacivirus hominis, Huh-7
Method in brief: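 Post-entry: Huh7 cells infected with HCVpp at 37 °C for 6 h, washed, then treated with 10 μM compound at 37 °C for 72 h. Normalized to 0.5% DMSO. CD81 antibody 5 nM as control.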

[15] = system: Hepatitis C virus; experiment: Antiviral activity against pseudo HCV infected in human Huh7 cells assessed as inhibition of HCV pseudo particles entry at 10 uM incubated for 3 hrs prior to compound addition measured after 72 hrs; type: functional, organism-based; settings: Hepacivirus hominis, Huh-7
Method in brief: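 Post-binding/pre-entry: Huh7 cells incubated with HCVpp at 4 °C for 3 h, washed, then treated with 10 μM compound at 37 °C for 72 h. Normalized to 0.5% DMSO. CD81 antibody 5 nM as control.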

[16] = system: Hepacivirus hominis; experiment: Binding affinity to HCV envelope protein E2 protein by pull down assay
Method in brief: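 Biotin-labelled probe incubated with lysate of HCVpp-packaging cells and captured on streptavidin agarose. Free biotin and unlabelled compound served as parallel probes. For competition, excess free compound was added to the lysate. Bound E2 was detected.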

[17] = system: Hepatitis C virus; experiment: Antiviral activity against pseudo HCV infected in human Huh7 cells assessed as inhibition of HCV pseudo particles entry at 10 uM incubated for 3 hrs; type: functional, organism-based; settings: Hepacivirus hominis, Huh-7
Method in brief: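 Prebinding: Huh7 cells exposed to HCVpp plus 10 μM compound at 4 °C for 3 h, washed free of virus and compound, then cultured 72 h at 37 °C. Normalized to 0.5% DMSO. CD81 antibody 5 nM as control.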

[18] = system: Hepatitis C virus; experiment: Antiviral activity against pseudo HCV infected in human Huh7 cells assessed as inhibition of HCV pseudo particles entry at 10 uM after 72 hrs; type: functional, organism-based; settings: Hepacivirus hominis, Huh-7
Method in brief: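 Co-treatment: Huh7 cells infected with HCVpp (or VSVpp) with 10 μM compound present throughout, 72 h at 37 °C. Normalized to 0.5% DMSO (final). CD81 antibody (5 nM) was the positive control and an unrelated compound the negative control. Luciferase read-out.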

[19] = system: Hepatitis C virus; experiment: Antiviral activity against pseudo HCV infected in human Huh7 cells assessed as inhibition of HCV pseudo particles entry at 10 uM incubated for 3 hrs prior to virus addition measured after 72 hrs; type: functional, organism-based; settings: Hepacivirus hominis, Huh-7
Method in brief: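 Pretreatment: Huh7 cells exposed to 10 μM compound for 3 h at 37 °C, washed, then infected with HCVpp for 72 h at 37 °C. Normalized to 0.5% DMSO. CD81 antibody 5 nM as control.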

[20] = system: Hepacivirus hominis; experiment: Binding affinity to HCV envelope protein E2 protein by SPR method
Method in brief: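 E2 loaded on streptavidin-coated biosensors and exposed to compound at 3.125–100 μM to obtain binding curves and K_D. Competition was also tested as E2 binding to a biotin-labelled compound chip in the presence of free compound at varied doses.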

CC1(C)CC[C@]2(C(=O)O)CC[C@]3(C)C(=CC[C@@H]4[C@@]5(C)CC[C@H](O)C(C)(C)[C@@H]5CC[C@]43C)[C@@H]2C1 [OLEANOLIC_ACID]
Activity ([1]; erythrocyte, 1 h): Toxic | inhibition at 10 µM [2]: 65% | IC50 [3]: 10000 nM

CC1(C)CC[C@]2(C(=O)O)[C@H](O)C[C@]3(C)C(=CC[C@@H]4[C@@]5(C)CC[C@H](O)C(C)(C)[C@@H]5CC[C@]43C)[C@@H]2C1 [ECHINOCYSTIC ACID]
Activity [4]: Non-toxic | Activity [5]: Non-toxic | Kd [6]: 21 nM | HC50 at 1 h ([1]; rabbit red blood cells, read-out: CC50): 15 µM | Activity [7]: Non-toxic

CC1(C)CC[C@]2(C(=O)NCc3cn(CCCn4cc(CNC(=O)[C@]56CCC(C)(C)C[C@H]5C5=CC[C@@H]7[C@@]8(C)CC[C@H](O)C(C)(C)[C@@H]8CC[C@@]7(C)[C@]5(C)C[C@H]6O)nn4)nn3)[C@H](O)C[C@]3(C)C(=CC[C@@H]4[C@@]5(C)CC[C@H](O)C(C)(C)[C@@H]5CC[C@]43C)[C@@H]2C1
Activity [4]: Non-toxic | inhibition at 5 µM [8]: 89% | Ratio IC50 [9]: 200 | Activity [5]: Non-toxic | inhibition at 1 µM [10]: 16.5% | inhibition at 1 µM [11]: 86.3% | Activity [7]: Non-toxic | IC50 [3]: 10 nM | inhibition at 5 µM [12]: 11.9%

CC1(C)CC[C@]2(C(=O)O)CC[C@]3(C)C(=CC[C@@H]4[C@@]5(C)CC[C@H](O)[C@@](C)(C(=O)O)[C@@H]5CC[C@]43C)[C@@H]2C1
inhibition at 10 µM [2]: 0%

CC1(C)CC[C@]2(C(=O)O)CC[C@]3(C)C(=CC[C@@H]4[C@@]5(C)CC[C@H](OC6O[C@H](CO)[C@@H](O)[C@H](O)[C@H]6O)C(C)(C)[C@@H]5CC[C@]43C)[C@@H]2C1 (some centres not stated)
inhibition at 10 µM [2]: 0%

CC1(C)CC[C@]2(C(=O)O)[C@H](O)C[C@]3(C)C(=CC[C@@H]4[C@@]5(C)CC[C@H](O)C(C)(C)[C@@H]5CC[C@]43C)[C@H]2C1 [ECHINOCYSTIC ACID]
Kd [13]: 24000 nM | inhibition at 5 µM [8]: 77.7% | Activity [14]: inactive | inhibition [15]: Active | Activity [16]: Active | inhibition [17]: Active | inhibition at 1 µM [10]: 7.2% | inhibition [18]: Active | inhibition [19]: Active | inhibition at 1 µM [11]: 27.5% | Activity [20]: Dose-dependent effect | inhibition at 10 µM [2]: 90% | IC50 [3]: 1400 nM | inhibition at 5 µM [12]: 9%

CC1(C)CC[C@]2(C(=O)NCCCC[C@H](N)C(=O)O)CC[C@]3(C)C(=CC[C@@H]4[C@@]5(C)CC[C@H](O)C(C)(C)[C@@H]5CC[C@]43C)[C@@H]2C1
inhibition at 10 µM [2]: 60%

C[C@H]1[C@H](C)CC[C@]2(C(=O)O)CC[C@]3(C)C(=CC[C@@H]4[C@@]5(C)CC[C@H](O)C(C)(C)[C@@H]5CC[C@]43C)[C@H]12 [URSOLIC ACID]
inhibition at 10 µM [2]: 30%

CC1(C)CC[C@]2(C(=O)O)CC[C@]3(C)C(=CC[C@@H]4[C@@]5(C)CC[C@H](O)[C@@](C)(CO)[C@@H]5CC[C@]43C)[C@@H]2C1 [HEDERAGENIN]
inhibition at 10 µM [2]: 10%

C=C(C)[C@@H]1CC[C@]2(C(=O)O)CC[C@]3(C)[C@H](CC[C@@H]4[C@@]5(C)CC[C@H](O)C(C)(C)[C@@H]5CC[C@]43C)[C@@H]12 [BETULINIC ACID]
inhibition at 10 µM [2]: 75%

CC(=O)O[C@H]1CC[C@]2(C)[C@H]3CC=C4[C@@H]5CC(C)(C)CC[C@]5(C(=O)O)CC[C@@]4(C)[C@]3(C)CC[C@H]2C1(C)C [ACETYL OLEANOLIC ACID]
inhibition at 10 µM [2]: 10%

CC1(C)CC[C@]2(C(=O)O)CC[C@]3(C)[C@H](C(O)C[C@@H]4[C@@]5(C)CC[C@H](O)C(C)(C)[C@@H]5CC[C@]43C)[C@@H]2C1 (some centres not stated)
inhibition at 10 µM [2]: 60%

CC(=O)OC[C@H]1O[C@@H](O[C@H]2[C@H](OC(C)=O)[C@@H](OC(C)=O)[C@H](OC(=O)[C@]34CCC(C)(C)C[C@H]3C3=CC[C@@H]5[C@@]6(C)CC[C@H](O)C(C)(C)[C@@H]6CC[C@@]5(C)[C@]3(C)C[C@H]4O)O[C@@H]2COC(C)=O)[C@H](OC(C)=O)[C@@H](OC(C)=O)[C@H]1OC(C)=O
Activity [4]: Non-toxic | inhibition at 5 µM [8]: 88.6% | Ratio IC50 [9]: 5 | Activity [5]: Non-toxic | inhibition at 1 µM [10]: 11.2% | inhibition at 1 µM [11]: 80.4% | Activity [7]: Non-toxic | IC50 [3]: 300 nM | inhibition at 5 µM [12]: 14.9%

COC(=O)[C@]12CCC(C)(C)C[C@H]1C1=CC[C@@H]3[C@@]4(C)CC[C@H](O)C(C)(C)[C@@H]4CC[C@@]3(C)[C@]1(C)CC2 [METHYL OLEANOLATE]
inhibition at 10 µM [2]: 60%

CC1(C)[C@@H](O)CC[C@]2(C)[C@H]3CC=C4[C@@H]5C[C@](C)(CO)CC[C@]5(C(=O)O)[C@H](O)C[C@@]4(C)[C@]3(C)CC[C@@H]12
inhibition at 10 µM [2]: 90%

CC1(C)CC[C@]2(C(=O)O)CC[C@]3(C)C(=CC[C@@H]4[C@@]5(C)C[C@@H](O)[C@H](O)C(C)(C)[C@@H]5CC[C@]43C)[C@@H]2C1 [MASLINIC ACID]
inhibition at 10 µM [2]: 0%

CC1(C)CC[C@]2(C(=O)O)CC[C@]3(C)C(=CC[C@@H]4[C@@]5(C)CC[C@H](O)C(C)(C)[C@@H]5[C@@H](O)C[C@]43C)[C@@H]2C1
inhibition at 10 µM [2]: 0%
